Results as given in PubChem BioAssay AID2608 (Broad Institute, 2010).

Tested on: BJeLR fibroblasts viability, alamar blue fluorescence, 48 h
Experiment: cytotoxicity toward RAS-transformed BJeLR fibroblasts, dose response, cell-based, alamar blue fluorescence, 48 h, powder samples (AID 2608)
Procedure, shortened: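 Assay system: HRASV12-transformed BJ fibroblasts / Amount: 1000 cells per well / Compound dosing: 2-fold series, 0.01 to 5.33 µg/mL final / Buffer or medium: DMEM/M199 growth medium supplemented with FBS / Technique: alamar blue fluorescence, excitation 544 nm, emission 590 nm / Times: 48 h exposure, 37 °C, 5% CO2, ~16 h alamar blue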

COc1ccc(C(C(=O)NC2CCCCC2)N(C(=O)CCl)c2ccc(C)cc2)cc1 (centres undefined)
EC50: 161 nM

CCCCCCCN(C(=O)CCl)c1cccc(C)c1
EC50: 119 nM

Cc1ccc(N(C(=O)CCl)C(C(=O)NC2CCCCC2)c2cccnc2)cc1C (centres undefined)
EC50: 160 nM

CCOc1ccc(Nc2nc(N)nc(CCl)n2)cc1
EC50: 226 nM

C=CCOc1ccccc1CN(C(=O)CCl)c1ccc2c(c1)OCO2
EC50: 855 nM

COc1cccc(N(C(=O)CCl)C(C(=O)NCCc2ccccc2)c2cccs2)c1 (centres undefined)
EC50: 168 nM

COc1ccc(N(C(=O)CCl)C(C(=O)NCCc2ccccc2)c2cccs2)cc1 (centres undefined)
EC50: 217 nM

Cc1ccc(C2CC(c3cccs3)=NN2C(=O)CCl)cc1 (centres undefined)
EC50: 776 nM

COc1ccc(CN(CCC(c2ccccc2)c2ccc(OC(C)C)cc2)C(=O)CCl)cc1OC (centres undefined)
EC50: 642 nM

Nc1nc(CCl)nc(Nc2ccc3ccccc3c2)n1
EC50: 85 nM

O=C(CCl)N=c1sccn1Cc1ccccc1Cl
EC50: 149 nM

COc1ccc(N(C(=O)CCl)C(C(=O)NCCc2ccccc2)c2cccs2)cc1Cl (centres undefined)
EC50: 26 nM

COC(=O)[C@@H]1Cc2c([nH]c3ccccc23)C(C)(C)N1C(=O)CCl
EC50: 475 nM

COc1ccc(C(C(=O)NC2CCCCC2)N(C(=O)CCl)c2cccc(Cl)c2)cc1 (centres undefined)
EC50: 171 nM
